Source: ChEMBL document CHEMBL1127606, “HIV-1 reverse transcriptase inhibitor design using artificial neural networks” (1994)
Blank lines part the entries; values can stand above or below the molecule they belong to. Active and inactive are the calls of the source. The rule behind the calls is not given here.

How the values were obtained:
[1] = biological target: Human immunodeficiency virus type 1 reverse transcriptase (Human immunodeficiency virus 1) (UniProt Q72547); assay: Inhibition of HIV-1 reverse transcriptase; - = inactive
MT4 [2] = assay: Cytotoxic concentration for 50% death of uninfected MT-4 cell culture
MT4 [3] = assay: RT activity in culture fluid at 10e-5 concentration of compound was tested on MT-4 cells infected by […]; type: cell-based
Method in brief: (§1)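 RT assay: infected MT-4 cells (H9/IIIB-derived HIV-1, 0.05–0.1 log10 EPCD50 per cell) were cultured 7 days with compound at 10^-4 or 10^-5 M. Reverse transcriptase activity in the culture fluid was measured and expressed as % of untreated infected control.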

MT4 [4] = assay: RT activity in culture fluid at 10e-4 concentration of compound was tested on MT-4 cells infected by […]; type: cell-based; method in brief: as §1
MT4 [5] = assay: Content of viable cells at 10e-4 concentration of compound was tested on MT-4 cells infected by […]; type: functional, Homo sapiens
Method in brief: (§2)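 Anti-HIV viable-cell assay: MT-4 lymphocytes infected with cell-free fluid from chronically HIV-1-infected H9/IIIB cultures at 0.05–0.1 log10 EPCD50 per cell. They were cultured 7 days with compound at 10^-4 or 10^-5 M. Viable cells were counted by 0.25% trypan blue exclusion and reported as % viable cells.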

MT4 [6] = assay: Number of infected cells at 10e-4 concentration of compound was tested on MT-4 cells infected by […]; type: functional, Homo sapiens
Method in brief: (§3)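 Infected-cell count: HIV-1 (H9/IIIB-derived fluid, 0.05–0.1 log10 EPCD50 per cell) was used to infect MT-4 lymphocytes, which were then grown 7 days with compound at 10^-4 or 10^-5 M. Cells expressing viral antigens on their surface membranes were scored by indirect immunofluorescence with anti-HIV-1 antibodies, as % of cells.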

MT4 [7] = assay: Antigen p24 content in culture fluid at 10e-4 concentration of compound was tested on MT-4 cells infected by […]; type: functional, Homo sapiens
Method in brief: (§4)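 p24 assay: MT-4 cultures were infected with HIV-1 from chronically infected H9/IIIB cultures (0.05–0.1 log10 EPCD50 per cell) and held 7 days with compound at 10^-4 or 10^-5 M. Virus production was measured as p24 antigen in culture fluid by immunoenzymatic assay, in ng/mL.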

MT4 [8] = assay: Number of infected cells at 10e-5 concentration of compound was tested on MT-4 cells infected by […]; type: functional, Homo sapiens; method in brief: as §3
MT4 [9] = assay: Content of viable cells at 10e-5 concentration of compound was tested on MT-4 cells infected by […]; type: functional, Homo sapiens; method in brief: as §2
MT4 [10] = assay: Antigen p24 content in culture fluid at 10e-5 concentration of compound was tested on MT-4 cells infected by […]; type: functional, Homo sapiens; method in brief: as §4
MT4 [11] = assay: Cytotoxic concentration for 50% death of MT-4 cell culture infected by HIV-1/ IIIB; type: functional, Homo sapiens

SMILES: COC1=NC(CC(C)=O)N=C(OC)C1(CC(O)CO)[N+](=O)[O-] (stereo unspecified)
- CTC50 (MT4 [2]): 0.058 M
- RT activity (MT4 [3]): 82.5%
- RT activity (MT4 [4]): 84.3%
- Viable cells (MT4 [5]): 37.3%
- No. of infected cells (MT4 [6]): 19.7%
- Antigen p24 content (MT4 [7]): 1.92 ng/mL
- No. of infected cells (MT4 [8]): 12.6%
- Viable cells (MT4 [9]): 52.1%
- Antigen p24 content (MT4 [10]): 1.87 ng/mL

SMILES: Cc1cn(C2C=C[C@H](O)[C@@H](CO)O2)c(=O)[nH]c1=O (single isomer, unassigned)
- Activity [1]: inactive

SMILES: Cc1cn(C2C=C[C@@H](O)[C@@H](CO)O2)c(=O)[nH]c1=O (single isomer, unassigned)
- Activity [1]: inactive

SMILES: Nc1nc(=O)n(C2OC(CO)CC2F)cc1F (stereo unspecified)
- Activity [1]: inactive

SMILES: COC(=O)C(C)NP(=O)(OCC1OC(n2cc(C)c(=O)[nH]c2=O)CC1F)OCC(Cl)(Cl)Cl (stereo unspecified)
- Activity [1]: inactive

SMILES: Cc1cn([C@@H]2C=CC(O)CO2)c(=O)[nH]c1=O (single isomer, unassigned)
- Activity [1]: inactive

SMILES: Cc1cn([C@@H]2C=C[C@@H](N=[N+]=[N-])[C@@H](CO)O2)c(=O)[nH]c1=O
- Activity [1]: inactive

SMILES: Cc1cn([C@H]2C[C@H](N=[N+]=[N-])[C@@H](CO)O2)c(=O)[nH]c1=O [ZIDOVUDINE]
- CTC50 (MT4 [2]): 0.0053 M
- RT activity (MT4 [3]): 17%
- RT activity (MT4 [4]): 19.2%
- Viable cells (MT4 [5]): 78.6%
- No. of infected cells (MT4 [6]): 2.9%
- Antigen p24 content (MT4 [7]): 0.82 ng/mL
- No. of infected cells (MT4 [8]): 2.1%
- Viable cells (MT4 [9]): 69.7%
- Antigen p24 content (MT4 [10]): 0.68 ng/mL

SMILES: Cc1cn([C@@H]2O[C@H](CO)[C@@H](N=[N+]=[N-])[C@H]2F)c(=O)[nH]c1=O
- Activity [1]: inactive

SMILES: CC(=O)N[C@@H]1C=C[C@H](n2cc(C)c(=O)[nH]c2=O)O[C@@H]1CO
- Activity [1]: inactive

SMILES: COc1nc(CC(C)=O)nc(OC)c1CC(O)CO (stereo unspecified)
- CTC50 (MT4 [11]): 78 µM

SMILES: O=c1ccn(C2OC(CO)CC2F)c(=O)[nH]1 (stereo unspecified)
- Activity [1]: inactive

SMILES: COC1=NC(OC)=C([N+](=O)[O-])C(CC(C)=O)N1CC(O)CO (stereo unspecified)
- CTC50 (MT4 [2]): 0.0466 M
- RT activity (MT4 [3]): 18.7%
- RT activity (MT4 [4]): 20.9%
- Viable cells (MT4 [5]): 85.1%
- No. of infected cells (MT4 [6]): 3.6%
- Antigen p24 content (MT4 [7]): 0.87 ng/mL
- No. of infected cells (MT4 [8]): 2.8%
- Viable cells (MT4 [9]): 83.2%
- Antigen p24 content (MT4 [10]): 0.77 ng/mL

Other lines, results leading:

- Activity [1]: inactive
SMILES: Cc1cn([C@@H]2O[C@H](CO)C[C@H]2F)c(=O)[nH]c1=O

- Activity [1]: inactive
SMILES: Cc1cn([C@H]2C=C[C@@H](N=[N+]=[N-])[C@@H](CO)O2)c(=O)[nH]c1=O

- Activity [1]: inactive
SMILES: CC(=O)OC[C@H]1O[C@H](n2cc(C)c(=O)[nH]c2=O)C=C[C@@H]1OC(C)=O

- Activity [1]: inactive
SMILES: COC(=O)C(NP(=O)(OCC1OC(n2cc(C)c(=O)[nH]c2=O)CC1F)OCC(Cl)(Cl)Cl)C(C)C (stereo unspecified)

- Activity [1]: inactive
SMILES: CC(=O)N[C@@H]1C=C[C@@H](n2cc(C)c(=O)[nH]c2=O)OC1

- Activity [1]: inactive
SMILES: CC(=O)O[C@H]1C=C[C@@H](n2cc(C)c(=O)[nH]c2=O)OC1

- Activity [1]: inactive
SMILES: CC(=O)N[C@@H]1C=C[C@@H](n2cc(C)c(=O)[nH]c2=O)O[C@@H]1CO

- Activity [1]: inactive
SMILES: O=c1ccn(C2OC(CO)C=C2F)c(=O)[nH]1 (stereo unspecified)

- Activity [1]: inactive
SMILES: CC(=O)O[C@H]1C=C[C@H](n2cc(C)c(=O)[nH]c2=O)O[C@@H]1CO

- Activity [1]: inactive
SMILES: Cc1cn(C2C=C[C@@H](N=[N+]=[N-])CO2)c(=O)[nH]c1=O (single isomer, unassigned)

- Activity [1]: inactive
SMILES: COC(=O)C(Cc1ccccc1)NP(=O)(NC(Cc1ccccc1)C(=O)OC)OCC1OC(n2cc(C)c(=O)[nH]c2=O)CC1F (stereo unspecified)

- Activity [1]: inactive
SMILES: O=c1ccn(C2OC(CO)C(F)C2F)c(=O)[nH]1 (stereo unspecified)

- Activity [1]: inactive
SMILES: Cc1cn([C@@H]2O[C@H](CO)C=C2F)c(=O)[nH]c1=O

- Activity [1]: inactive
SMILES: CCc1cc(CCN2C(=O)c3ccccc3C2=O)c(O)nc1C
